Screening data: PubChem, Broad Institute
A selection: hits, their analogues and other compounds. The true share with any hit is near 3.6%.
Beta apoptosis: inhibitors of cytokine-induced beta cell apoptosis, primary screen, luminescence | INS-1E cytokine-induced death, ATP luminescence, 48 h; percent of positive-control rescue, neutral wells zero | protection from apoptosis, % (concentration not given with the values) | hit rate 0.8% among 300,000 | AID 435005, 2010;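 active = Every replicate reaches about 75%, or at least half do and their mean reaches it too, limit read from the data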;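 note: higher means more ATP so stronger rescue from cytokine killing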
PfHsp90 yeast 2: growth inhibition of PfHsp90-expressing yeast, primary screen, antimalarial PfHsp90 inhibitor project, S. cerevisiae, BacTiter-Glo luminescence, single point, set 2 | hit rate 0.32% among 310,000 | inhibition, % at 9.4 µM | BacTiter-Glo ATP, 48 h; yeast lacking PDR1 and PDR3 efflux regulators | AID 504621, 2011;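 active = every replicate shows inhibition above about 80%, whatever the replicate mean, limit read from the data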
CSC inhib: cancer stem cell viability inhibitors, primary screen, luminescence | cancer stem cell-like cells viability | inhibition, % at 7.5 µM | hit rate 1.1% among 300,000; in the data active = inhibition above about 75%; tested in HMLE shEcad cells
T cruzi repl: inhibitors of intracellular T. cruzi growth, primary screen, luminescence, NIH3T3 host cells; T. cruzi beta-gal in NIH3T3, 90 h; inhibition, % (test concentration not listed); hit rate 1.4% among 300,000; AID 1885, 2009;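 active = mean inhibition across valid replicates above about 55%, limit read from the data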;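 note: signal also drops with host cell toxicity which is not excluded here; higher percent means less beta-gal luminescence so fewer parasites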
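System: mouse NIH/3T3 fibroblasts infected with β-gal-expressing T. cruzi Tulahuen C4 / Input: NIH/3T3 cells, 5,000 per well / Buffer or medium: Low-serum DMEM with 2% FBS / Probe or stimulus: 5000 reporter trypomastigotes per well / Schedule: ≥90 h infection period, 3 h prior cell attachment / Measured by: GalScreen luminescence, 60 min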
HIF activator: HIF pathway transcriptional activators, primary screen, cell-based, U2OS HRE-luciferase, luminescence; U2OS HRE-luciferase reporter; normalized: DMSO 0%, desferrioxamine 100%; activation, % at 7.5 µM (by protocol); hit rate 0.32% among 300,000; AID 1910, 2009;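 active = mean activation of at least 10% of the iron chelator positive control signal, with at least half of replicates also reaching 10%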
SKKanGAS inh: S. pyogenes SKKanGAS growth inhibitors in kanamycin, primary screen, streptokinase expression inhibitor project, SKKanGAS strain, BacTiter-Glo luminescence; inhibition, % at 7.5 µM; hit rate 1.3% among 300,000; 6 h;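 active = mean replicate score, as percent of positive control median, at least 50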;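 note: strain carries kanamycin resistance gene driven by streptokinase promoter and grows in 40 µg/ml kanamycin; loss of luminescence reflects streptokinase promoter inhibition or plain growth inhibition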
Hits are given with their value; – = inactive; · = not tested or not shown; + = active, no number.

SMILES	Beta apoptosis	PfHsp90 yeast 2	CSC inhib	T cruzi repl	HIF activator	SKKanGAS inh
CC(Oc1ccc(Cl)cc1)C(=O)NNC(=S)NC(=O)c1ccco1 (centres undefined)	–	103.1	–	–	–	91.8
Cc1cc(C)n2nc(SCC(=O)NC(=O)c3ccccc3)nc2n1	–	–	–	·	·	·
CC(C)c1nc(SCC(=O)Nc2cccc3ccccc23)n[nH]1	–	–	–	·	·	·
CCN(CC(O)CON=C1c2ccccc2-c2ccccc21)S(=O)(=O)c1ccc(C)cc1 (centres undefined)	–	–	–	62	·	–
Nc1nc(=S)c2ncn(C3OC(CO)C(O)C3O)c2[nH]1 (centres undefined)	–	–	90	–	–	–
O=S(=O)(NCC1CCCO1)c1ccc(Cl)nc1 (centres undefined)	–	–	–	–	–	–
CCN(Cc1ccncc1)C(=O)c1cc(COc2ccc(C)c(C)c2)on1	–	–	–	56	–	–
CCCCCCN(C(=O)CCCN1C(=O)NC(c2ccc([N+](=O)[O-])cc2)C(C(=O)OCc2ccccc2)=C1C)C(C)C(=O)NCCCC (centres undefined)	·	–	·	·	·	·
Cc1ccc(C)c(N2CCN(C(=O)CCc3nc(-c4ccccc4Br)no3)CC2)c1	·	–	·	·	·	·
CCCCCn1nc(C(=O)N(CC(C)C)c2c(N)n(CCCC)c(=O)[nH]c2=O)c2ccccc2c1=O	–	·	–	–	–	–
O=C1[C@H]2C(c3ccccc3)=NN(c3ccccc3)[C@H]2C(=O)N1c1ccccc1	–	–	–	–	–	89
COc1cccc(C(=O)OCC(=O)Nc2nnc(-c3ccccc3)o2)c1	–	·	–	–	–	68
COc1ccccc1C(=O)NNC(=S)NC(=O)c1ccco1	84.1	104.1	·	–	–	65.4
CCCC(=O)N1CCN(c2ccc(NC(=S)NC(=O)CC)cc2)CC1	–	–	–	–	–	–
CCOC(=O)C1=C(c2ccccc2)O/C(=C(/C#N)C(F)(F)F)S1	116	·	–	70	–	–
CCCNC(=O)c1ccc2c(=O)c(O)c(-c3ccc(Cl)c([N+](=O)[O-])c3)[nH]c2c1	79	–	–	–	–	–
Cc1noc(C)c1S(=O)(=O)Nc1ccc(C(C)C)cc1	·	–	–	–	–	–
O=C(c1ccc(Cl)c(S(=O)(=O)N2CCc3ccccc32)c1)N1CCN(c2ccccc2O)CC1	–	–	–	·	·	·
CC(=O)OC1COC(OC2C(O)C(C)OC(OC3C(OC4CCC5(C)C(CCC6(C)C5CC=C5C7CC(C)(C)CCC7(C(=O)O)CCC56C)C4(C)CO)OCC(O)C3O)C2O)C(O)C1OC(C)=O (centres undefined)	107	·	–	·	·	·
CC(C)C[C@@H](CNCC(=O)[C@H](C)NC(=O)c1[nH]cnc1C(=O)N[C@H](CN)CC(C)C)NC(=O)c1nc[nH]c1C(=O)N[C@@H](C)C(=O)O	·	–	·	·	·	·
CCCCCCCCCCCCCCCC[n+]1ccc(/C=N/O)cc1	123	106	100	·	·	·
Cn1c(-c2c(N)n(-c3ccccc3)c3nc4ccccc4nc23)nc2ccccc21	–	–	–	–	–	–
O=[N+]([O-])c1cc(Br)cc(C=Nc2ccc3c(c2)OCO3)c1O	–	–	–	–	–	54.3
O=[N+]([O-])c1cc([N+](=O)[O-])c2oc(-c3ccccc3)c(Br)c2c1O	·	–	·	–	–	69.0
CCCC(=O)N(CCN(C(=O)CCC)c1ccccc1)c1ccccc1	79	·	–	–	–	–
O=C(OCc1ccccc1)N1CCC2CC1c1cc(-c3ccc4c(c3)OCO4)ccc12 (centres undefined)	·	–	·	·	·	·
C/C(=C/CCC(C)[C@H]1CC[C@@]2(C)C3=C(CC[C@]12C)[C@@]1(C)CCC(=O)C(C)(C)[C@@H]1CC3)C(=O)O (some centres undefined)	–	–	–	–	–	104.6
CSc1ncccc1C(=O)NC(C)CCc1ccccc1 (centres undefined)	–	–	–	–	–	–
O=C(Nc1cccc(F)c1)c1ccc(S(=O)(=O)N2CCCCC2)cc1	–	–	–	–	–	–
